The source made the active and inactive calls. The calls are words filed in the database; no cut-off is given here.
How the values were obtained:
Platelet = experiment: Induction of platelets aggregation in human platelet rich plasma at 10^-4 M after 3 mins by light transmission aggregometry analysis; type: functional, cell-free
How it was run: (§1)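 PRP from citrated whole blood (9:1) of healthy volunteers taken 2 h after an acetylsalicylic acid tablet; centrifuged 150g, 21 °C, 10 min. Pre-warmed PRP at 37 °C with test agent (10^-4 M) or vehicle; aggregation triggered with 10^-6 M ADP; shape change and aggregation followed 3 min by light transmission aggregometry.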

[1] = Antiplatelet activity against human platelets assessed as inhibition of ADP-induced platelet aggregation at 10^-4 M after 3 mins by light transmission aggregometry analysis; type: functional; conditions: 0.05 h; how it was run: as §1
[2] = Half life in Wistar rat liver homogenates at 50 uM by HPLC analysis; type: ADME, tissue-based
How it was run: (§2)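 Male Wistar rat liver washed in ice-cold saline, homogenized in 50 mM Tris-HCl pH 7.4 (4 mL/g); 2000 × g, 10 min, 4 °C supernatant stored −80 °C. Compound from 10^-2 M DMSO stock incubated at 50 μM final, 37 °C, up to 360 min; HPLC with external-standard peak areas. First-order kinetics from semilogarithmic plots; mean ± SD of three independent experiments.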

[3] = (§3) Metabolic stability in Wistar rat liver homogenates assessed as compound degradation at 50 uM after 6 hrs by HPLC analysis; type: ADME, tissue-based; conditions: Wistar, liver homogenates, read-out: Drug degradation; how it was run: as §2
[4] = (§4) Metabolic stability in human whole blood assessed as compound degradation after 6 hrs by HPLC analysis; type: ADME, tissue-based; conditions: whole blood, read-out: Drug degradation
How it was run: (§5)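 Compound from 10^-2 M DMSO stock incubated at 50 μM final in whole blood from healthy subjects (3 mL) at 37 °C for intervals up to 360 min. Remaining parent quantified by reversed-phase HPLC, peak areas against external standards; semilogarithmic regression for first-order kinetics; mean ± SD of three independent experiments.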

Liver [5] = experiment: Drug degradation in Wistar rat liver homogenates assessed as increase in guanine formation by HPLC analysis; type: ADME, tissue-based; conditions: tissue homogenate
How it was run: (§6)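 Supernatant of male Wistar rat liver homogenate (Tris-HCl 50 mM, pH 7.4; 2000 × g) incubated at 37 °C with 50 μM compound up to 360 min. Guanine measured by RP18 HPLC, water/acetonitrile 99:1 with 0.01 M H3PO4, 0.8 mL/min, external-standard peak areas.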

Liver [6] = experiment: Metabolic stability in Wistar rat liver homogenates assessed as increase in guanine formation by HPLC analysis; type: ADME, tissue-based; conditions: tissue homogenate; how it was run: as §6
Liver [7] = experiment: as §3; type: ADME, tissue-based; conditions: tissue homogenate, 6 h, 50 µM; how it was run: as §2
Blood = experiment: as §4; type: ADME, tissue-based; conditions: blood, 6 h; how it was run: as §5

SMILES | Activity (Platelet) | also measured
CCOP(=O)(CC(=O)OC[C@H]1O[C@@H](n2c(SC)nc3c(N)ncnc32)[C@H](O)[C@@H]1O)OCC | inactive | 
CCOP(=O)(CC(=O)OC[C@H]1O[C@@H](n2cnc3c(=O)[nH]c(N)nc32)[C@H](O)[C@@H]1O)OCC | inactive | inhibition at 100 µM [1]: ≤ 70%; half-life at 50 µM [2]: 140 min; metabolised at 6 h, 50 µM [3]: 80%; metabolised at 6 h [4]: 20%; Drug degradation (Liver [5]): Active
CCOP(=O)(CC(=O)OC[C@H](CO)O[C@H](CO)n1cnc2c(N)ncnc21)OCC | inactive | 
Nc1nc2c(ncn2[C@@H]2O[C@H](COC(=O)CP(=O)(O)O)[C@@H](O)[C@H]2O)c(=O)[nH]1 | inactive | 
Nc1nc2c(ncn2[C@@H]2O[C@H](CO)[C@@H](O)[C@H]2O)c(=O)[nH]1 [GUANOSINE] |  | half-life at 50 µM [2]: 0.242 min; Stability (Liver [6]): Unstable
CCOP(=O)(CC(=O)NC[C@H]1O[C@@H](n2cnc3c(N)ncnc32)[C@H](O)[C@@H]1O)OCC | inactive | 
CCOP(=O)(CC(=O)OC[C@H]1O[C@@H](n2cnc3c(N)ncnc32)[C@H](O)[C@@H]1O)OCC | inactive | 
CCOP(=O)(CC(=O)OCCOCn1cnc2c(N)ncnc21)OCC | inactive | 
O=C(CP(=O)(O)O)NC[C@H]1O[C@@H](n2cnc3c(=O)[nH]cnc32)[C@H](O)[C@@H]1O | inactive | 
CC(C)C(=O)Nc1nc2c(ncn2[C@@H]2O[C@H](COC(=O)CP(=O)(O)O)[C@@H](O)[C@H]2O)c(=O)[nH]1 | inactive | 
Nc1ncnc2c1ncn2[C@@H]1O[C@H](COC(=O)CP(=O)(O)O)[C@@H](O)[C@H]1O [ADENOSINE PHOSPHONOACETIC ACID] | inactive | inhibition at 100 µM [1]: ≤ 70%; Stability (Liver [7]): Stable; Stability (Blood): Stable
CCOP(=O)(CC(=O)OC[C@H]1O[C@@H](n2cnc3c(=O)[nH]cnc32)[C@H](O)[C@@H]1O)OCC | inactive | 
CCOP(=O)(CC(=O)NC[C@H]1O[C@@H](n2cnc3c(=O)[nH]cnc32)[C@H](O)[C@@H]1O)OCC | inactive | 
CCOP(=O)(O)CC(=O)OCCOCn1cnc2c(N)ncnc21 | inactive | inhibition at 100 µM [1]: ≤ 70%; Stability (Liver [7]): Stable; Stability (Blood): Stable
CCOP(=O)(CC(=O)OC[C@H]1O[C@@H](n2cnc3c(=O)[nH]c(NC(=O)C(C)C)nc32)[C@H](O)[C@@H]1O)OCC | inactive | 
Nc1ncnc2c1ncn2[C@@H]1O[C@H](CNC(=O)CP(=O)(O)O)[C@@H](O)[C@H]1O | inactive | 
CCOP(=O)(CC(=O)NC[C@H](CO)O[C@H](CO)n1cnc2c(N)ncnc21)OCC | inactive | 

Source: ChEMBL document CHEMBL2040843, “Synthesis and in vitro stability of nucleoside 5'-phosphonate derivatives” (Eur J Med Chem, 2012)
